In ChEMBL document CHEMBL5712900, “JQ1 affects BRD2-dependent and independent transcription regulation without disrupting H4-hyperacetylated chromatin states” (2018):
The source made the active and inactive calls. The rule behind the calls is not given here.

Assays:
[1] = test system: NCI-H23; test: Induction of apoptosis in human NCI-H23 cells at 5 to 5000 nM incubated for 24 hsr by Green Apoptosis assay; format: functional, cell-based; settings: dose 5-5000 nM, time 24.0 hrs
How it was run: (§1)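 RFP-labelled H23 cells were seeded at 8,000 cells/well one day ahead and given JQ1 at 5, 50, 500, 1,000 or 5,000 nM. For apoptosis, Caspase-3/7 Green reagent (DEVD–NucView488) was added with the drug. Plates were imaged hourly for 24 h. Red (proliferating) or green (apoptotic) objects were counted per image and expressed as fold change versus 0 h.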

[2] = test system: NCI-H23; test: Effect in H4K5acK8ac global level enhancer region in human NCI-H23 cells at 500 nM incubated for 24 hrs by Chip-seq assay; format: functional, cell-based
How it was run: (§2)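 H23 cells received 500 nM JQ1 or DMSO for 24 h and then underwent formaldehyde crosslinking. For spike-in ChIP-seq, H23 chromatin was mixed with Drosophila chromatin at 400:1 for H4K5acK8ac or 600:1 for BRD2, adding anti-H2Av antibody. Reads were normalized to Drosophila counts, with two biological replicates. Signals were averaged over peaks from untreated cells, and differential H4K5acK8ac peaks were called at FDR <0.05.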

[3] = test system: NCI-H23; test: Effect in H3K27ac global level in human NCI-H23 cells at 500 nM incubated for 24 hrs by Chip-seq assay; format: functional, cell-based
[4] = test system: NCI-H23; test: Down regulation of FOSL1 gene expression in human NCI-H23 cells at 500 nM measured after 3 to 24 hrs by qPCR analysis; format: functional, cell-based; settings: time 3-24 hrs
How it was run: (§3)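 H23 cells were grown in RPMI-1640 with 10% FBS and plated 48 h before treatment at 170,000 cells/ml. Medium was replaced with fresh medium containing 500 nM JQ1 or matched DMSO, and cells were harvested at 3, 6, 12 and 24 h. Total RNA was extracted with TRIzol and assayed by SYBR qPCR (40 cycles). Expression was normalized to GAPDH and compared with DMSO. There were three biological replicates, each run in duplicate twice.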

[5] = test system: NCI-H23; test: Effect in H4K5acK8ac global level super enhancer region in human NCI-H23 cells at 500 nM incubated for 24 hrs by Chip-seq assay; format: functional, cell-based; how it was run: as §2
[6] = molecular target: Bromodomain-containing protein 2 (Homo sapiens) (UniProt P25440); settings: NCI-H23, dose 500.0 nM, time 24.0 hrs
Chain of Bromodomain-containing protein 2 (Homo sapiens) (P25440 whole entry, looked up): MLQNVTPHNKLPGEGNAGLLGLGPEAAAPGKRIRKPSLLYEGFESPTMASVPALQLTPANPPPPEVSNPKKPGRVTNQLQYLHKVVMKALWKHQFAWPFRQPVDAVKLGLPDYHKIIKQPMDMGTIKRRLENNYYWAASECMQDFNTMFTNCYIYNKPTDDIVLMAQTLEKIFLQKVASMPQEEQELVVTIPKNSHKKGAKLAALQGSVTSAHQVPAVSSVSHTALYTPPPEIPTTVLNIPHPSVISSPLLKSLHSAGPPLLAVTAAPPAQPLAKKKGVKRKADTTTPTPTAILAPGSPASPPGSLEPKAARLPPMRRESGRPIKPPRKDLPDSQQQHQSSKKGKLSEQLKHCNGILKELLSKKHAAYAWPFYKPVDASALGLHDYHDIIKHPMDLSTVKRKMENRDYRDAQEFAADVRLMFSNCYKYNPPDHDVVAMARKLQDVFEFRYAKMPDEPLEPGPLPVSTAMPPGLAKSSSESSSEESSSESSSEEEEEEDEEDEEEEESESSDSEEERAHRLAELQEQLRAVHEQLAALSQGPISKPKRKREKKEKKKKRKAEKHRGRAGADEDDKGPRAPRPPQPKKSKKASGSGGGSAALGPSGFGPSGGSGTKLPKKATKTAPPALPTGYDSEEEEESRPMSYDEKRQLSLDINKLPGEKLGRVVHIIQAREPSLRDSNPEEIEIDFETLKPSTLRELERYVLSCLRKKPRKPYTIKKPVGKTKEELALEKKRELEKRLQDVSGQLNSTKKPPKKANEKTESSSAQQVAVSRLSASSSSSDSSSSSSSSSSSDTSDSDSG

[7] = test system: NCI-H23; test: Down regulation of BRD4 gene expression in human NCI-H23 cells at 500 nM measured after 3 to 24 hrs by qPCR analysis; format: functional, cell-based; settings: time 3-24 hrs; how it was run: as §3
[8] = test system: NCI-H23; test: Down regulation of FOSL1 protein expression in human NCI-H23 cells at 500 nM measured after 3 to 24 hrs by […]; format: functional, cell-based; settings: time 3-24 hrs
[9] = test system: NCI-H23; test: Down regulation of CFLAIR gene expression in human NCI-H23 cells at 500 nM measured after 3 to 24 hrs by qPCR analysis; format: functional, cell-based; settings: time 3-24 hrs; how it was run: as §3
[10] = test system: NCI-H23; test: Down regulation of WNT2 gene expression in human NCI-H23 cells at 500 nM measured after 3 to 24 hrs by qPCR analysis; format: functional, cell-based; settings: time 3-24 hrs; how it was run: as §3
[11] = test system: NCI-H23; test: Upregulation of MYC gene expression in human NCI-H23 cells at 500 nM measured after 3 to 24 hrs by qPCR analysis; format: functional, cell-based; settings: time 3-24 hrs; how it was run: as §3
[12] = test system: NCI-H23; test: Effect in H3K27ac subpopulation level in human NCI-H23 cells at 500 nM incubated for 24 hrs by Chip-seq assay; format: functional, cell-based
[13] = test system: NCI-H23; test: Effect in H4K5acK8ac global level Promoter region in human NCI-H23 cells at 500 nM incubated for 24 hrs by Chip-seq assay; format: functional, cell-based; how it was run: as §2
[14] = test system: NCI-H23; test: Down regulation of BCL2 gene expression in human NCI-H23 cells at 500 nM measured after 3 to 24 hrs by qPCR analysis; format: functional, cell-based; settings: time 3-24 hrs; how it was run: as §3
[15] = test system: NCI-H23; test: Effect in H4K5acK8ac subpopulation level in human NCI-H23 cells at 500 nM incubated for 24 hrs by Chip-seq assay; format: functional; how it was run: as §2
[16] = test system: NCI-H23; test: Down regulation of BRD2 gene expression in human NCI-H23 cells at 500 nM measured after 3 to 24 hrs by qPCR analysis; format: functional, cell-based; settings: time 3-24 hrs; how it was run: as §3
[17] = test system: NCI-H23; test: Antiproliferation activity against human NCI-H23 cells assessed as decrease in cell proliferation at 5 to 5000 nM incubated for 24 hrs by Green Apoptosis Assay; format: functional, cell-based; settings: dose 5-5000 nM; how it was run: as §1
[18] = test system: NCI-H23; test: Down regulation of WNT5A-2 gene expression in human NCI-H23 cells at 500 nM measured after 3 to 24 hrs by qPCR analysis; format: functional, cell-based; settings: time 3-24 hrs; how it was run: as §3
[19] = test system: NCI-H23; test: Effect on CTNNB1 gene expression in human NCI-H23 cells at 500 nM measured after 3 to 24 hrs by qPCR analysis; format: functional, cell-based; settings: time 3-24 hrs; how it was run: as §3

Compound: Cc1sc2c(c1C)C(c1ccc(Cl)cc1)=N[C@@H](CC(=O)OC(C)(C)C)c1nnc(C)n1-2
- Activity [1]: Active
- Activity [2]: inactive
- Activity [3]: inactive
- Activity [4]: Active
- Activity [5]: inactive
- inhibition [6]: 100%
- Activity [7]: inactive
- Activity [8]: Active
- Activity [9]: Active
- Activity [10]: Active
- Activity [11]: Active
- Activity [12]: Active
- Activity [13]: inactive
- Activity [14]: Active
- fold change (FC) [15]: 2
- Activity [16]: inactive
- Activity [17]: Active
- Activity [18]: Active
- Activity [19]: Active
